{
  "source": "ChEMBL document CHEMBL5303300",
  "about": "“EUbOPEN Chemogenomics Library - Multiplex” (2023)",
  "key": {"Fibroblast": {"tested_on": "Fibroblast", "experiment": "Multiplex assay against human fibroblast", "format": "toxicity, cell-based", "conditions": "number of replicates 2", "how_it_was_run": "(§1)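 With compound added, live cells were imaged on a CQ1 microscope at 37°C and 5% CO2; staining with Hoechst33342, BioTracker Green Microtubule Cytoskeleton Dye, MitoTracker Red and Annexin V Alexa Fluor 680 had been done at seeding. The CellPathfinder machine-learning gating scheme split cells into Hoechst high-intensity objects or normal cells, normal cells into healthy, pyknosed or fragmented nuclei, and pyknosed cells into mitotic or apoptotic. The tubulin, mitochondrial-mass and membrane-permeability phenotypes are per cents of healthy-nucleus cells.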"}, "HEK-293T": {"tested_on": "HEK-293T", "experiment": "Multiplex assay against HEK293T", "format": "toxicity, cell-based", "conditions": "human, number of replicates 2", "how_it_was_run": "as §1"}, "[1]": {"conditions": "24 h, 10 µM, compound concentration 10 uM"}, "[2]": {"conditions": "48 h, 1 µM, compound concentration 1 uM"}, "[3]": {"conditions": "48 h, 10 µM, compound concentration 10 uM"}, "[4]": {"conditions": "12 h, 1 µM, compound concentration 1 uM"}, "[5]": {"conditions": "12 h, 10 µM, compound concentration 10 uM"}, "[6]": {"conditions": "24 h, 1 µM, compound concentration 1 uM"}},
  "note": "Several values for one entry are separate records, joined by “and”; a condition that tells them apart may be missing. Equal entries are not always repeated.",
  "data": [
    {"smiles": "COc1c(OCCCN2CCOCC2)ccc2c1N=C(NC(=O)c1cnc(N)nc1)N1CCN=C21", "note": "[COPANLISIB]", "values": [
      {"measurement": "Total Cell Count", "setting": "Fibroblast; [1]", "value": "174 and 209"},
      {"measurement": "Population Apoptotic (%)", "setting": "Fibroblast; [2]", "value": "73% and 57%"},
      {"measurement": "Population Fragmented Nuclei (%)", "setting": "Fibroblast; [2]", "value": "7% and 14%"},
      {"measurement": "Population Healthy Nuclei (%)", "setting": "Fibroblast; [2]", "value": "70% and 71%"},
      {"measurement": "Population Hoechst High Intensity Objects (%)", "setting": "Fibroblast; [2]", "value": 0, "unit": "%"},
      {"measurement": "Population Membrane Permeable-Phenotype (%)", "setting": "Fibroblast; [2]", "value": "6% and 10%"},
      {"measurement": "Population Mitochondria Different-Phenotype (%)", "setting": "Fibroblast; [2]", "value": 0, "unit": "%"},
      {"measurement": "Population Mitotic Cells (%)", "setting": "Fibroblast; [2]", "value": "26% and 42%"},
      {"measurement": "Population Normal (%)", "setting": "Fibroblast; [2]", "value": 100, "unit": "%"},
      {"measurement": "Population Pyknosed Nuclei (%)", "setting": "Fibroblast; [2]", "value": "21% and 14%"},
      {"measurement": "Population Tubulin-Different-Phenotype (%)", "setting": "Fibroblast; [2]", "value": "2% and 3%"},
      {"measurement": "Total Cell Count", "setting": "Fibroblast; [2]", "value": "140 and 176"},
      {"measurement": "Population Apoptotic (%)", "setting": "Fibroblast; [3]", "value": "68% and 77%"},
      {"measurement": "Population Fragmented Nuclei (%)", "setting": "Fibroblast; [3]", "value": "15% and 18%"},
      {"measurement": "Population Healthy Nuclei (%)", "setting": "Fibroblast; [3]", "value": 70, "unit": "%"},
      {"measurement": "Population Hoechst High Intensity Objects (%)", "setting": "Fibroblast; [3]", "value": "1% and 0%"},
      {"measurement": "Population Membrane Permeable-Phenotype (%)", "setting": "Fibroblast; [3]", "value": "11% and 4%"},
      {"measurement": "Population Mitochondria Different-Phenotype (%)", "setting": "Fibroblast; [3]", "value": "1% and 2%"},
      {"measurement": "Population Mitotic Cells (%)", "setting": "Fibroblast; [3]", "value": "32% and 22%"},
      {"measurement": "Population Normal (%)", "setting": "Fibroblast; [3]", "value": "98% and 100%"},
      {"measurement": "Population Pyknosed Nuclei (%)", "setting": "Fibroblast; [3]", "value": "14% and 10%"},
      {"measurement": "Total Cell Count", "setting": "Fibroblast; [3]", "value": "176 and 205"},
      {"measurement": "Population Apoptotic (%)", "setting": "HEK-293T; [4]", "value": "66% and 65%"},
      {"measurement": "Population Fragmented Nuclei (%)", "setting": "HEK-293T; [4]", "value": "7% and 3%"},
      {"measurement": "Population Healthy Nuclei (%)", "setting": "HEK-293T; [4]", "value": "66% and 82%"},
      {"measurement": "Population Hoechst High Intensity Objects (%)", "setting": "HEK-293T; [4]", "value": "14% and 12%"},
      {"measurement": "Population Membrane Permeable-Phenotype (%)", "setting": "HEK-293T; [4]", "value": "2% and 1%"},
      {"measurement": "Population Mitochondria Different-Phenotype (%)", "setting": "HEK-293T; [4]", "value": "43% and 39%"},
      {"measurement": "Population Mitotic Cells (%)", "setting": "HEK-293T; [4]", "value": "33% and 34%"},
      {"measurement": "Population Normal (%)", "setting": "HEK-293T; [4]", "value": "85% and 87%"},
      {"measurement": "Population Pyknosed Nuclei (%)", "setting": "HEK-293T; [4]", "value": "25% and 13%"},
      {"measurement": "Population Tubulin-Different-Phenotype (%)", "setting": "HEK-293T; [4]", "value": "57% and 58%"},
      {"measurement": "Total Cell Count", "setting": "HEK-293T; [4]", "value": "337 and 345"},
      {"measurement": "Population Apoptotic (%)", "setting": "HEK-293T; [5]", "value": "67% and 62%"},
      {"measurement": "Population Fragmented Nuclei (%)", "setting": "HEK-293T; [5]", "value": "7% and 2%"},
      {"measurement": "Population Healthy Nuclei (%)", "setting": "HEK-293T; [5]", "value": "74% and 83%"},
      {"measurement": "Population Hoechst High Intensity Objects (%)", "setting": "HEK-293T; [5]", "value": "13% and 11%"},
      {"measurement": "Population Membrane Permeable-Phenotype (%)", "setting": "HEK-293T; [5]", "value": "1% and 0%"},
      {"measurement": "Population Mitochondria Different-Phenotype (%)", "setting": "HEK-293T; [5]", "value": "60% and 66%"},
      {"measurement": "Population Mitotic Cells (%)", "setting": "HEK-293T; [5]", "value": "32% and 37%"},
      {"measurement": "Population Normal (%)", "setting": "HEK-293T; [5]", "value": "86% and 88%"},
      {"measurement": "Population Pyknosed Nuclei (%)", "setting": "HEK-293T; [5]", "value": "18% and 13%"},
      {"measurement": "Population Tubulin-Different-Phenotype (%)", "setting": "HEK-293T; [5]", "value": "68% and 71%"},
      {"measurement": "Total Cell Count", "setting": "HEK-293T; [5]", "value": "237 and 220"},
      {"measurement": "Population Apoptotic (%)", "setting": "HEK-293T; [6]", "value": "76% and 67%"},
      {"measurement": "Population Fragmented Nuclei (%)", "setting": "HEK-293T; [6]", "value": "5% and 3%"},
      {"measurement": "Population Healthy Nuclei (%)", "setting": "HEK-293T; [6]", "value": "74% and 80%"},
      {"measurement": "Population Hoechst High Intensity Objects (%)", "setting": "HEK-293T; [6]", "value": "16% and 20%"},
      {"measurement": "Population Membrane Permeable-Phenotype (%)", "setting": "HEK-293T; [6]", "value": 1, "unit": "%"},
      {"measurement": "Population Mitochondria Different-Phenotype (%)", "setting": "HEK-293T; [6]", "value": "35% and 33%"},
      {"measurement": "Population Mitotic Cells (%)", "setting": "HEK-293T; [6]", "value": "23% and 32%"},
      {"measurement": "Population Normal (%)", "setting": "HEK-293T; [6]", "value": "83% and 79%"},
      {"measurement": "Population Pyknosed Nuclei (%)", "setting": "HEK-293T; [6]", "value": "20% and 15%"},
      {"measurement": "Population Tubulin-Different-Phenotype (%)", "setting": "HEK-293T; [6]", "value": "56% and 60%"},
      {"measurement": "Total Cell Count", "setting": "HEK-293T; [6]", "value": "382 and 316"},
      {"measurement": "Population Apoptotic (%)", "setting": "HEK-293T; [1]", "value": "80% and 50%"},
      {"measurement": "Population Fragmented Nuclei (%)", "setting": "HEK-293T; [1]", "value": "6% and 2%"},
      {"measurement": "Population Healthy Nuclei (%)", "setting": "HEK-293T; [1]", "value": "76% and 82%"},
      {"measurement": "Population Hoechst High Intensity Objects (%)", "setting": "HEK-293T; [1]", "value": "20% and 16%"},
      {"measurement": "Population Membrane Permeable-Phenotype (%)", "setting": "HEK-293T; [1]", "value": "2% and 1%"},
      {"measurement": "Population Mitochondria Different-Phenotype (%)", "setting": "HEK-293T; [1]", "value": "52% and 58%"},
      {"measurement": "Population Mitotic Cells (%)", "setting": "HEK-293T; [1]", "value": "19% and 50%"},
      {"measurement": "Population Normal (%)", "setting": "HEK-293T; [1]", "value": "79% and 83%"},
      {"measurement": "Population Pyknosed Nuclei (%)", "setting": "HEK-293T; [1]", "value": "17% and 15%"},
      {"measurement": "Population Tubulin-Different-Phenotype (%)", "setting": "HEK-293T; [1]", "value": "67% and 68%"},
      {"measurement": "Total Cell Count", "setting": "HEK-293T; [1]", "value": "229 and 189"},
      {"measurement": "Population Apoptotic (%)", "setting": "HEK-293T; [2]", "value": "62% and 63%"},
      {"measurement": "Population Fragmented Nuclei (%)", "setting": "HEK-293T; [2]", "value": "9% and 12%"},
      {"measurement": "Population Healthy Nuclei (%)", "setting": "HEK-293T; [2]", "value": "75% and 78%"},
      {"measurement": "Population Hoechst High Intensity Objects (%)", "setting": "HEK-293T; [2]", "value": "20% and 26%"},
      {"measurement": "Population Membrane Permeable-Phenotype (%)", "setting": "HEK-293T; [2]", "value": "1% and 3%"},
      {"measurement": "Population Mitochondria Different-Phenotype (%)", "setting": "HEK-293T; [2]", "value": "16% and 6%"},
      {"measurement": "Population Mitotic Cells (%)", "setting": "HEK-293T; [2]", "value": "37% and 36%"},
      {"measurement": "Population Normal (%)", "setting": "HEK-293T; [2]", "value": "79% and 73%"},
      {"measurement": "Population Pyknosed Nuclei (%)", "setting": "HEK-293T; [2]", "value": "15% and 8%"},
      {"measurement": "Population Tubulin-Different-Phenotype (%)", "setting": "HEK-293T; [2]", "value": "70% and 43%"},
      {"measurement": "Total Cell Count", "setting": "HEK-293T; [2]", "value": "374 and 726"},
      {"measurement": "Population Apoptotic (%)", "setting": "HEK-293T; [3]", "value": "68% and 74%"},
      {"measurement": "Population Fragmented Nuclei (%)", "setting": "HEK-293T; [3]", "value": "9% and 6%"},
      {"measurement": "Population Healthy Nuclei (%)", "setting": "HEK-293T; [3]", "value": "66% and 76%"},
      {"measurement": "Population Hoechst High Intensity Objects (%)", "setting": "HEK-293T; [3]", "value": "20% and 25%"},
      {"measurement": "Population Membrane Permeable-Phenotype (%)", "setting": "HEK-293T; [3]", "value": "4% and 2%"},
      {"measurement": "Population Mitochondria Different-Phenotype (%)", "setting": "HEK-293T; [3]", "value": "41% and 45%"},
      {"measurement": "Population Mitotic Cells (%)", "setting": "HEK-293T; [3]", "value": "31% and 25%"},
      {"measurement": "Population Normal (%)", "setting": "HEK-293T; [3]", "value": "79% and 74%"},
      {"measurement": "Population Pyknosed Nuclei (%)", "setting": "HEK-293T; [3]", "value": "24% and 16%"},
      {"measurement": "Population Tubulin-Different-Phenotype (%)", "setting": "HEK-293T; [3]", "value": "68% and 72%"},
      {"measurement": "Total Cell Count", "setting": "HEK-293T; [3]", "value": "262 and 245"}
    ]}
  ]
}
